Experimental data published in ChEMBL document CHEMBL1833901, “MDM2-p53 protein-protein interaction inhibitors: a-ring substituted isoindolinones” (Bioorg Med Chem Lett, 2011).
Calls of active or inactive are those of the source. The calls are words filed in the database; no cut-off is given here.

Key:
[1] = biological target: Tumour suppressor p53/oncoprotein Mdm2 (Homo sapiens, UniProt Q00987); experiment: Inhibition of human MDM2-p53 interaction after 20 mins by […] method; assay type: protein assay
Chain of Tumour suppressor p53/oncoprotein Mdm2 (P04637 whole entry): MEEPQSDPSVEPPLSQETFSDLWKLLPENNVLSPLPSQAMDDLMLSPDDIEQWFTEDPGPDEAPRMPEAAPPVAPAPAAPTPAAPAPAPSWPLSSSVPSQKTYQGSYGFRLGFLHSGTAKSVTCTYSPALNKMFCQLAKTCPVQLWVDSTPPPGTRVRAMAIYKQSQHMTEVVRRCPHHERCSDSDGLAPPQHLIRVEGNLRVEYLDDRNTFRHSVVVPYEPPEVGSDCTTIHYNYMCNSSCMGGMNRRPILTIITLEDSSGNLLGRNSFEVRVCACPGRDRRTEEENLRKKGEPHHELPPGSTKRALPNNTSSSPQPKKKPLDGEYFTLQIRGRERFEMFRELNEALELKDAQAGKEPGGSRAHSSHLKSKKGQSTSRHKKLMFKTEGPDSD
Chain of Tumour suppressor p53/oncoprotein Mdm2 (Q00987 whole entry): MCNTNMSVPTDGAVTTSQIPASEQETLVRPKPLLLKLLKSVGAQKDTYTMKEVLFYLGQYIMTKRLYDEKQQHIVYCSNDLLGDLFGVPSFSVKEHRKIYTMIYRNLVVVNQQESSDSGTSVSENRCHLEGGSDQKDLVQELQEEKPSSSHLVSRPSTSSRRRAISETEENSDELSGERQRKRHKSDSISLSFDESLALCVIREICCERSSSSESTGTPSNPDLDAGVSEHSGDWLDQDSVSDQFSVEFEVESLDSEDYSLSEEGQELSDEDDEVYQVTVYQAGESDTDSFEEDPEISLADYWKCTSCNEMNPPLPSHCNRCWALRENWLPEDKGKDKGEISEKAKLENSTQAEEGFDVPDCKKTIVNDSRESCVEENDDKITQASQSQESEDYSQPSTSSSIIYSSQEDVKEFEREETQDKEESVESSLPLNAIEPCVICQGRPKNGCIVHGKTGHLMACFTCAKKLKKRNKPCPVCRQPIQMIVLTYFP

SJSA-1 [2] = experiment: Growth inhibition of human SJSA1 cells expressing MDM2 by SRB assay; assay type: functional
Outline: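 Growth inhibition assayed in the MDM2-amplified cell line SJSA-1. Values are the mean of at least three determinations ± SE.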

HCT-116 [3] = experiment: Growth inhibition of human HCT116 cells expressing MDM2 by SRB assay; assay type: functional
HCT-116 [4] = experiment: Growth inhibition of p53 deficient human HCT116 cells expressing MDM2 by SRB assay; assay type: functional
A2780 = experiment: Growth inhibition of human A2780 cells expressing MDM2 by SRB assay; assay type: functional
[5] = Growth inhibition of human A2780/CP70 cells expressing isogenically paired p53 mutant by SRB assay; assay type: functional
SJSA-1 [6] = experiment: Increase of MDM2 expression in human SJSA1 cells after 6 hrs by Western blotting; assay type: functional, cell-based
SJSA-1 [7] = experiment: Increase of P53 expression in human SJSA1 cells after 6 hrs by Western blotting; assay type: functional, cell-based
SJSA-1 [8] = experiment: Increase of P21 protein level in human SJSA1 cells after 6 hrs by Western blotting; assay type: functional, cell-based
SJSA-1 [9] = experiment: Increase of P21 protein level in human SJSA1 cells at 5 to 10 uM after 6 hrs by Western blotting; assay type: functional, cell-based
SJSA-1 [10] = experiment: Increase of P53 expression in human SJSA1 cells at 5 to 10 uM after 6 hrs by Western blotting; assay type: functional, cell-based
SJSA-1 [11] = experiment: Increase of MDM2 expression in human SJSA1 cells at 5 to 10 uM after 6 hrs by Western blotting; assay type: functional, cell-based

In the case of `O=C1c2cccc(Cl)c2C(OCC2(CO)CC2)(c2ccc(Cl)cc2)N1Cc1ccc(S(=O)(=O)C(F)(F)F)cc1` (stereo not drawn), the IC50 [1] is reported as 9 µM.

`O=C1C2=C(CCCC2)C(OCC2(CO)CC2)(c2ccc(Cl)cc2)N1Cc1ccc([N+](=O)[O-])cc1` (stereo not drawn) showed an IC50 [1] of 3.47 µM.

For `CC1=C(C)C(OCC2(CO)CC2)(c2ccc(Cl)cc2)N(Cc2ccccc2)C1=O` (stereo not drawn), the IC50 [1] was 3.45 µM.

`CCCN1C(=O)C(C)=C(C)C1(OCC1(CO)CC1)c1ccc(Cl)cc1` (stereo not drawn) gave an IC50 [1] of 8.9 µM.

Work on `CC(C)(C)C[C@H]1N[C@@H](C(=O)NCCN2CCOCC2)[C@H](c2cccc(Cl)c2F)[C@@]12C(=O)Nc1cc(Cl)ccc12` yielded a GI50 (SJSA-1 [2]; Homo sapiens, SJSA-1) of 0.55 µM, a GI50 (HCT-116 [3]; Homo sapiens, HCT-116) of 1.3 µM and a GI50 (HCT-116 [4]; Homo sapiens, HCT-116) of 11.8 µM. The GI50 (A2780; Homo sapiens, A2780) was 1.19 µM and the GI50 ([5]; Homo sapiens, A2780/CP70) was 15.1 µM.

For `O=C1c2cccc(Cl)c2C(OCC2(CO)CC2)(c2ccc(Cl)cc2)N1Cc1ccc([N+](=O)[O-])cc1` (racemic) [listing 1 of 2 here], the GI50 (SJSA-1 [2]) was 6 µM, the GI50 (HCT-116 [3]) was 6 µM and the GI50 (HCT-116 [4]) was 14.9 µM. The GI50 (A2780) was 4.2 µM and the GI50 [5] was 15.9 µM.

With `O=C1c2cccc(Cl)c2C(OCC2(CO)CC2)(c2ccc(Cl)cc2)N1Cc1ccc([N+](=O)[O-])cc1` (racemic) [listing 2 of 2 here] the Activity (SJSA-1 [6]) was “Dose-dependent effect”, the Activity (SJSA-1 [7]) was “Dose-dependent effect” and the Activity (SJSA-1 [8]) was “Dose-dependent effect”.

In the case of `O=C1c2cccc(Cl)c2C(OCC2(CO)CC2)(c2ccc(Cl)cc2)N1Cc1ccc([N+](=O)[O-])cc1` (single isomer, unassigned; (+)) [listing 1 of 2 here], the GI50 (SJSA-1 [2]) is reported as 12.2 µM, the GI50 (HCT-116 [3]) is reported as 12.3 µM and the GI50 (HCT-116 [4]) is reported as 14.4 µM. For the same compound, the GI50 (A2780) was 7.7 µM and the GI50 [5] was 14.5 µM.

With `O=C1c2cccc(Cl)c2C(OCC2(CO)CC2)(c2ccc(Cl)cc2)N1Cc1ccc([N+](=O)[O-])cc1` (single isomer, unassigned; (+)) [listing 2 of 2 here] the Activity (SJSA-1 [9]) was “inactive”, the Activity (SJSA-1 [10]) was “inactive” and the Activity (SJSA-1 [11]) was “inactive”.

Work on `O=C1c2cccc(Cl)c2C(OCC2(CO)CC2)(c2ccc(Cl)cc2)N1Cc1ccc([N+](=O)[O-])cc1` (single isomer, unassigned; (-)) [listing 1 of 2 here] yielded a GI50 (SJSA-1 [2]) of 3.7 µM, a GI50 (HCT-116 [3]) of 3.7 µM and a GI50 (HCT-116 [4]; Homo sapiens, HCT-116) of 12.5 µM. It also gave a GI50 (A2780) of 3.3 µM and a GI50 ([5]; Homo sapiens, A2780/CP70) of 13.6 µM.

With `O=C1c2cccc(Cl)c2C(OCC2(CO)CC2)(c2ccc(Cl)cc2)N1Cc1ccc([N+](=O)[O-])cc1` (single isomer, unassigned; (-)) [listing 2 of 2 here] the Activity (SJSA-1 [6]) was “Dose-dependent effect”, the Activity (SJSA-1 [7]) was “Dose-dependent effect” and the Activity (SJSA-1 [8]) was “Dose-dependent effect”.

`COc1ccc(C2=N[C@@H](c3ccc(Cl)cc3)[C@@H](c3ccc(Cl)cc3)N2C(=O)N2CCNC(=O)C2)c(OC(C)C)c1` [NUTLIN-3] gave a GI50 (SJSA-1 [2]; Homo sapiens, SJSA-1) of 1.3 µM, a GI50 (HCT-116 [3]; Homo sapiens, HCT-116) of 2.1 µM and a GI50 (HCT-116 [4]; Homo sapiens, HCT-116) of 25.6 µM. The GI50 (A2780; Homo sapiens, A2780) was 1.6 µM and the GI50 ([5]; Homo sapiens, A2780/CP70) was 20.4 µM.
